# Data as given in ChEMBL document CHEMBL4118152, “Discovery of Potent and Selective Periphery-Restricted Quinazoline Inhibitors of the Cyclic Nucleotide Phosphodiesterase PDE1” (J Med Chem, 2018).
# Legend:
# [1] = target: 5-hydroxytryptamine receptor 2C (Homo sapiens) (UniProt P28335); assay: Inhibition of human 5-HT2C receptor at 10 uM relative to control
# [2] = target: 5-hydroxytryptamine receptor 1A (Homo sapiens) (UniProt P08908); assay: Inhibition of human 5-HT1A receptor at 10 uM relative to control
# Chain of 5-hydroxytryptamine receptor 1A (Homo sapiens) (P08908 whole entry): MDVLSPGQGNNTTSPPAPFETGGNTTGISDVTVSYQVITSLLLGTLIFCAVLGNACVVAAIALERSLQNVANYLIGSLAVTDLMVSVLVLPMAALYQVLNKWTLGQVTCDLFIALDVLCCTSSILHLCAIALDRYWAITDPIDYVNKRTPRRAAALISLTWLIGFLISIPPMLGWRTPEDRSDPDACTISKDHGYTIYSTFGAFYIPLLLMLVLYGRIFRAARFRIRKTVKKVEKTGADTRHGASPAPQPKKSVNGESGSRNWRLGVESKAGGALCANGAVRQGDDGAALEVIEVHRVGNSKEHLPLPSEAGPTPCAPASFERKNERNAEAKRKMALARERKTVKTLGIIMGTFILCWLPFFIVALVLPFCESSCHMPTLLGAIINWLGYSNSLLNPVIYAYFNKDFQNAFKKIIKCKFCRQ
# [3] = Selectivity ratio of IC50 for bovine retina PDE6A to IC50 for full length recombinant human PDE1B1
# How it was run: (§1)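 IC50s were measured against recombinant PDEs, all human except PDE6A (bovine). Each enzyme was given its appropriate cAMP or cGMP substrate at below 1/3 of its Km. IC50s are the mean of n = 3 or more. The selectivity ratio is the IC50 for the other PDE divided by the IC50 for PDE1B1 or PDE1A.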
# [4] = species on record: Homo sapiens; assay: Inhibition of human phencyclidine receptor at 10 uM relative to control
# [5] = target: Type-1 angiotensin II receptor (Homo sapiens) (UniProt P30556); assay: Inhibition of human angiotensin 1 receptor at 10 uM relative to control
# [6] = target: Muscarinic acetylcholine receptor M2 (Homo sapiens) (UniProt P08172); assay: Inhibition of human muscarinic M2 receptor at 10 uM relative to control
# [7] = species on record: Homo sapiens; assay: Selectivity ratio of IC50 for full length recombinant human PDE4D3 to IC50 for full length recombinant human PDE1B1; how it was run: as §1
# [8] = target: cGMP-specific 3',5'-cyclic phosphodiesterase (Homo sapiens, UniProt O76074); assay: Inhibition of full length recombinant human PDE5A1 using 3',5'-[3H]cGMP as substrate after 30 mins by scintillation proximity assay
# How it was run: (§2)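 Enzymes were human except PDE6A, which was bovine. Each was assayed with cAMP or cGMP substrate, as appropriate to the enzyme, at concentrations below 1/3 of Km. IC50 values are mean ± SEM from n = 3 or more.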
# [9] = target: Dual 3',5'-cyclic-AMP and -GMP phosphodiesterase 11A (Homo sapiens, UniProt Q9HCR9); assay: Inhibition of full length recombinant human PDE11A4 using 3',5'-[3H]cGMP as substrate after 30 mins by scintillation proximity assay; how it was run: as §2
# [10] = target: Beta-2 adrenergic receptor (Homo sapiens) (UniProt P07550); assay: Inhibition of human beta 2 adrenergic receptor at 10 uM relative to control
# [11] = Fraction unbound in Wistar Hannover rat plasma at 1 mg/kg, sc measured at 1 hr post dose by LC-MS/MS analysis; format: ADME, organism-based; conditions: in vivo
# [12] = target: Muscarinic acetylcholine receptor M3 (Homo sapiens) (UniProt P20309); assay: Inhibition of human muscarinic M3 receptor at 10 uM relative to control
# [13] = species on record: Homo sapiens; assay: Displacement of [125I]alpha -bungarotoxin from human nAChR (Muscle-Type) at 10 uM after 120 mins by scintillation counting analysis relative to control
# [14] = species on record: Homo sapiens; assay: Selectivity ratio of IC50 for full length recombinant human PDE11A4 to IC50 for full length recombinant human PDE1B1; how it was run: as §1
# [15] = target: 3',5'-cyclic-AMP phosphodiesterase 7B (Homo sapiens, UniProt Q9NP56); assay: Inhibition of full length recombinant human PDE7B using 3',5'-[3H]cAMP as substrate after 30 mins by scintillation proximity assay; how it was run: as §2
# [16] = Fraction unbound in Wistar Hannover rat plasma at 1 mg/kg, sc measured at 0.5 hrs post dose by LC-MS/MS analysis; format: ADME, organism-based; conditions: in vivo
# [17] = species on record: Homo sapiens; assay: Selectivity ratio of IC50 for full length recombinant human PDE10A1 to IC50 for full length recombinant human PDE1B1; how it was run: as §1
# [18] = species on record: Rattus norvegicus; assay: Inhibition of rat GABA-A receptor at 10 uM relative to control
# [19] = species on record: Homo sapiens; assay: Selectivity ratio of IC50 for full length recombinant human PDE1C to IC50 for full length recombinant human PDE1B1; how it was run: as §1
# [20] = target: D(4) dopamine receptor (Homo sapiens) (UniProt P21917); assay: Inhibition of dopamine D4 receptor (unknown origin) at 10 uM relative to control
# Chain of D(4) dopamine receptor (Homo sapiens) (P21917 whole entry): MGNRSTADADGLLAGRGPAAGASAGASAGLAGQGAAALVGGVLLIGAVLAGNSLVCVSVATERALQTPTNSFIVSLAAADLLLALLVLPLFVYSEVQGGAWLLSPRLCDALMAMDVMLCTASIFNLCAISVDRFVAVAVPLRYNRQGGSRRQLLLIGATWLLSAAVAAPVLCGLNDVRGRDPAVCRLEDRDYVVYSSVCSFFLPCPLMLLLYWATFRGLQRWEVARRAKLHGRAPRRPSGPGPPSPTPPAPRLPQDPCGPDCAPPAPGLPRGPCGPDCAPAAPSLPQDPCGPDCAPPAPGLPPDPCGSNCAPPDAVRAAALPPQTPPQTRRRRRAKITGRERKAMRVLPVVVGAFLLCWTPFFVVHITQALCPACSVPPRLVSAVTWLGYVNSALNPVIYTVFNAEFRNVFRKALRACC
# [21] = target: Mitogen-activated protein kinase 14 (Homo sapiens) (UniProt Q16539); assay: Inhibition of recombinant human p38 alpha using Ulight-CFFKNIVTPRTPPPSQGK-amide as substrate at 10 uM after 30 mins in presence of ATP by LANCE method relative to control
# Chain of Mitogen-activated protein kinase 14 (Homo sapiens) (Q16539 whole entry): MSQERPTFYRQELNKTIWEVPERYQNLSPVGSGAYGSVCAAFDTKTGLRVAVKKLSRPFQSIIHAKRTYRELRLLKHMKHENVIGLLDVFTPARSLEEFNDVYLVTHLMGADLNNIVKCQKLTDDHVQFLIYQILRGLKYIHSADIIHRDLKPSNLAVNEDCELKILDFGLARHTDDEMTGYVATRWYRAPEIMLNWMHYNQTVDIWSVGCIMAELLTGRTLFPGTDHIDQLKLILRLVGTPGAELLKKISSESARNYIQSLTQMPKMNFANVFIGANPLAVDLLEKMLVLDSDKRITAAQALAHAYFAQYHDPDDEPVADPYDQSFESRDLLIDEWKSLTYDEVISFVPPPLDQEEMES
# [22] = target: Substance-K receptor (Homo sapiens) (UniProt P21452); assay: Inhibition of NK2 receptor (unknown origin) at 10 uM relative to control
# Chain of Substance-K receptor (Homo sapiens) (P21452 whole entry): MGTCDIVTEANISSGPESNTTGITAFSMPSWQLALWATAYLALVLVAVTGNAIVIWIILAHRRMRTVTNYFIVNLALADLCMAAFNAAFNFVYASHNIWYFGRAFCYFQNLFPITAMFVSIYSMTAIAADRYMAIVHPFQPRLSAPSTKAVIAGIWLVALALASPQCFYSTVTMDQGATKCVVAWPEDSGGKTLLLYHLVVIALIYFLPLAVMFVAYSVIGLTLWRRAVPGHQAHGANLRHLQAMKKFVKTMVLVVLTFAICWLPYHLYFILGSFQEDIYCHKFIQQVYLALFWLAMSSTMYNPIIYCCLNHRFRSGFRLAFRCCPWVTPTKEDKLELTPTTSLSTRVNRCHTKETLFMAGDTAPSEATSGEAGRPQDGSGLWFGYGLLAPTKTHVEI
# [23] = target: Cysteinyl leukotriene receptor 1 (Homo sapiens) (UniProt Q9Y271); assay: Inhibition of human leukotriene D4 receptor at 10 uM relative to control
# [24] = target: Vascular endothelial growth factor receptor 1 (Homo sapiens) (UniProt P17948); assay: Inhibition of recombinant human VEGFR1 using Ulight-TK peptide as substrate at 10 uM after 15 mins in presence of ATP by LANCE method relative to control
# Chain of Vascular endothelial growth factor receptor 1 (Homo sapiens) (P17948 whole entry): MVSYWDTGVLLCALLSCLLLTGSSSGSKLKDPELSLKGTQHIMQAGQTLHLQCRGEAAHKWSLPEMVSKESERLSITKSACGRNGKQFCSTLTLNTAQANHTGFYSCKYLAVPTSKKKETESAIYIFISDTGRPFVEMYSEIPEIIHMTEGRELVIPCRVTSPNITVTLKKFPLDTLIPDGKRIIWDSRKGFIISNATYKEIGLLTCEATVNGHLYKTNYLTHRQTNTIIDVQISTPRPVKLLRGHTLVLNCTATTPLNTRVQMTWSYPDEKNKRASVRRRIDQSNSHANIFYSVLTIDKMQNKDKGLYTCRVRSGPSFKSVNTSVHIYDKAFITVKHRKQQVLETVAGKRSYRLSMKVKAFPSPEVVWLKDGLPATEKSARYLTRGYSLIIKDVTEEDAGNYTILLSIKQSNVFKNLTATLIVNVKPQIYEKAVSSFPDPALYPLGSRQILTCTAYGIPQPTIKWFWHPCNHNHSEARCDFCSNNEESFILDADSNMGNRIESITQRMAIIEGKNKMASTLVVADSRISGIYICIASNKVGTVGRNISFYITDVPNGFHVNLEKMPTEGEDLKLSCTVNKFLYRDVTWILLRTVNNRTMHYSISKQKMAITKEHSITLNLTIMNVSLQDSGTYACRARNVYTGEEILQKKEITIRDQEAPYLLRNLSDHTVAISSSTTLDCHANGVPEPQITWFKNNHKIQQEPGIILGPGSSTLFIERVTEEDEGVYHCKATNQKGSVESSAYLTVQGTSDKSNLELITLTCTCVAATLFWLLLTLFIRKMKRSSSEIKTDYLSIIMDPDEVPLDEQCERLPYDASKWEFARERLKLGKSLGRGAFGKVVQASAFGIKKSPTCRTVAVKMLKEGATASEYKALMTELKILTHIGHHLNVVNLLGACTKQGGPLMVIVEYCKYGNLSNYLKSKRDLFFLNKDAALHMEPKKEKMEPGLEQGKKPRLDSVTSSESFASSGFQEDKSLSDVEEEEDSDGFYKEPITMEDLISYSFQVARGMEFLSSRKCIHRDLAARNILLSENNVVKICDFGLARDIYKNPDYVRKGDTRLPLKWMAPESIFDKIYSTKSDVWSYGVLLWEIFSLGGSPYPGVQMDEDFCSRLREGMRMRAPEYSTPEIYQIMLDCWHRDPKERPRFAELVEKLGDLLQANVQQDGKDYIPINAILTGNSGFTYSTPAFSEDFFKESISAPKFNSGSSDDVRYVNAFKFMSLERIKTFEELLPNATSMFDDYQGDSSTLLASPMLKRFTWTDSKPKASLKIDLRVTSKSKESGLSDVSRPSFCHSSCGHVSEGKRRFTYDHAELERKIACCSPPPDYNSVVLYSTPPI
# [25] = target: Muscarinic acetylcholine receptor M4 (Homo sapiens) (UniProt P08173); assay: Inhibition of human muscarinic M4 receptor at 10 uM relative to control
# [26] = target: Sodium-dependent dopamine transporter (Homo sapiens) (UniProt Q01959); assay: Inhibition of dopamine transporter (unknown origin) at 10 uM relative to control
# [27] = species on record: Homo sapiens; assay: Inhibition of human endothelin receptor at 10 uM relative to control
# [28] = target: Dual specificity calcium/calmodulin-dependent 3',5'-cyclic nucleotide phosphodiesterase 1C (Homo sapiens, UniProt Q14123); assay: Inhibition of full length recombinant human PDE1C using 3',5'-[3H]cAMP as substrate after 30 mins by scintillation proximity assay
# How it was run: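 Human recombinant enzymes; substrate held below 1/3 of Km. IC50 reported as mean ± SEM of at least 3 determinations.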
# [29] = target: Sodium-dependent noradrenaline transporter (Homo sapiens) (UniProt P23975); assay: Inhibition of human norepinephrine transporter at 10 uM relative to control
# Chain of Sodium-dependent noradrenaline transporter (Homo sapiens) (P23975 whole entry): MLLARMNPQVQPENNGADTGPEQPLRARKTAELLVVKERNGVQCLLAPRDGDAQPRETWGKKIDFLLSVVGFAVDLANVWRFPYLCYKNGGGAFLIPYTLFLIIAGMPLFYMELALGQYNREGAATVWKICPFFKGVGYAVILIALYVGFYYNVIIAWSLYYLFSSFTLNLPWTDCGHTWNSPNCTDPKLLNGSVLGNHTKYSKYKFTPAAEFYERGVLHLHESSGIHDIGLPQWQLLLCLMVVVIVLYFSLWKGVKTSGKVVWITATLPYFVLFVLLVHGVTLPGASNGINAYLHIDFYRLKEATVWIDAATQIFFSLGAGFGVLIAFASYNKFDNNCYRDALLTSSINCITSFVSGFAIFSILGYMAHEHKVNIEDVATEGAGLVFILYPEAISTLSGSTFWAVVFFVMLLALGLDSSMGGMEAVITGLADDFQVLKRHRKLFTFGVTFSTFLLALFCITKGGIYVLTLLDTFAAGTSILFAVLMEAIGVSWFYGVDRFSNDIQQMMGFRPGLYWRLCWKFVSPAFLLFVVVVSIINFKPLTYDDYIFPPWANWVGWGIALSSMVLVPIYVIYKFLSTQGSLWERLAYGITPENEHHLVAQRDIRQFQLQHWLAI
# [30] = target: Carbonic anhydrase 2 (Homo sapiens) (UniProt P00918); assay: Inhibition of human carbonic anhydrase 2 using 4-nitrophenyl acetate as substrate at 10 uM after 20 mins by spectrophotometric method relative to control
# [31] = target: D(2) dopamine receptor (Homo sapiens) (UniProt P14416); assay: Inhibition of dopamine D2 receptor (unknown origin) at 10 uM relative to control
# Chain of D(2) dopamine receptor (Homo sapiens) (P14416 whole entry): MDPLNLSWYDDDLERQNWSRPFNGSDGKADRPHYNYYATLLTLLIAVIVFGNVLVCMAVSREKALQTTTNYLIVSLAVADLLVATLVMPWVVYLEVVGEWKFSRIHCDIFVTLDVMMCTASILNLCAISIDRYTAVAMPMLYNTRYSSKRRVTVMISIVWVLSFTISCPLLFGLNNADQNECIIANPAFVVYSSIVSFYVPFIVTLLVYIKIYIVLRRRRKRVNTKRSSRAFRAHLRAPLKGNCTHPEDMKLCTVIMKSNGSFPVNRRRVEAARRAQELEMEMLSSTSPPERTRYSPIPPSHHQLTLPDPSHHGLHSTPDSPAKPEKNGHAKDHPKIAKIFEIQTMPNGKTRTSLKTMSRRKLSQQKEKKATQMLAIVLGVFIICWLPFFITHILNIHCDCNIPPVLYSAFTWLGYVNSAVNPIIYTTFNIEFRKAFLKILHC
# [32] = species on record: Homo sapiens; assay: Selectivity ratio of IC50 for full length recombinant human PDE10A1 to IC50 for full length recombinant human PDE1A; how it was run: as §1
# [33] = target: Muscarinic acetylcholine receptor M1 (Homo sapiens) (UniProt P11229); assay: Inhibition of human muscarinic M1 receptor at 10 uM relative to control
# [34] = target: Adenosine A2 receptor (Homo sapiens) (UniProt P29275+P29274); assay: Inhibition of human adenosine A2 receptor at 10 uM relative to control; format: protein assay
# [35] = target: D(3) dopamine receptor (Homo sapiens) (UniProt P35462); assay: Inhibition of human dopamine D3 receptor at 10 uM relative to control
# Chain of D(3) dopamine receptor (Homo sapiens) (P35462 whole entry): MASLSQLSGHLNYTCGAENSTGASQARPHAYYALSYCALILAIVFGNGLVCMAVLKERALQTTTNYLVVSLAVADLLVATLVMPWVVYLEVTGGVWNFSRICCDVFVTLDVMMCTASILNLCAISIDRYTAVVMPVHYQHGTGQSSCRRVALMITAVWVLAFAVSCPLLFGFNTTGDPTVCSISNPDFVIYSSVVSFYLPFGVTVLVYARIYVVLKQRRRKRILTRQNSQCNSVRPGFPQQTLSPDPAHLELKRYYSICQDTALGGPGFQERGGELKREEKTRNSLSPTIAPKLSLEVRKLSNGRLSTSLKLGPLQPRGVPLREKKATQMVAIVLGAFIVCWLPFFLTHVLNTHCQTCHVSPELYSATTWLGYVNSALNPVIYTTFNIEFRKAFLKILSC
# [36] = target: Endothelin-1 receptor (Homo sapiens) (UniProt P25101); assay: Inhibition of endothelin A receptor (unknown origin) at 10 uM relative to control
# Chain of Endothelin-1 receptor (Homo sapiens) (P25101 whole entry): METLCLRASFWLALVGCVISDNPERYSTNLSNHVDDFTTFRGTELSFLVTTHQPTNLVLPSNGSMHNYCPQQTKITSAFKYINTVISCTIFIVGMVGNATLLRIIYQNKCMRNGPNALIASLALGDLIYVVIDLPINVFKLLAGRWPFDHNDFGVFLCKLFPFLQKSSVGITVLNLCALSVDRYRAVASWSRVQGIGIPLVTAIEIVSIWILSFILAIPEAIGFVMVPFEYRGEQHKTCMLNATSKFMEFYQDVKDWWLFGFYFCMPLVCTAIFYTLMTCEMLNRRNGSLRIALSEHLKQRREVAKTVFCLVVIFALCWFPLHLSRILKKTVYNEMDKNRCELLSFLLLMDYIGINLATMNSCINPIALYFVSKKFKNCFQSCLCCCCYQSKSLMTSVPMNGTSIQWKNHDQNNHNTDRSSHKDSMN
smiles,measurement,setting,value
COc1ccc2c(N[C@@H](C)Cc3cc(C)[nH]n3)ncnc2c1OC,inhibition,[1],< 50%
same,inhibition,[2],< 50%
same,Ratio IC50,[3],> 15600
same,inhibition,[4],< 50%
same,inhibition,[5],< 50%
same,inhibition,[6],< 50%
same,Ratio IC50,[7],2890
same,IC50,[8],54.3 µM
same,IC50,[9],34.7 µM
same,inhibition,[10],< 50%
same,Cp(f),[11],120 nM
same,inhibition,[12],< 50%
same,inhibition,[13],< 50%
same,Ratio IC50,[14],3740
same,IC50,[15],41.3 µM
same,Cp(f),[16],171 nM
same,Ratio IC50,[17],45
same,inhibition,[18],< 50%
same,Ratio IC50,[19],4.2
same,inhibition,[20],< 50%
same,inhibition,[21],< 50%
same,inhibition,[22],< 50%
same,inhibition,[23],< 50%
same,inhibition,[24],< 50%
same,inhibition,[25],< 50%
same,inhibition,[26],< 50%
same,inhibition,[27],< 50%
same,IC50,[28],0.038 µM
same,inhibition,[29],< 50%
same,inhibition,[30],< 50%
same,inhibition,[31],< 50%
same,Ratio IC50,[32],10
same,inhibition,[33],< 50%
same,inhibition,[34],< 50%
same,inhibition,[35],< 50%
same,inhibition,[36],< 50%
